# In BindingDB's records for doi:10.1021/acs.jmedchem.7b01557 (University of Colorado, 2018):
# Target: T1, Toll-like receptor 7 (Homo sapiens, UniProt Q9NYK1)
# T1 sequence (Q9NYK1 whole entry): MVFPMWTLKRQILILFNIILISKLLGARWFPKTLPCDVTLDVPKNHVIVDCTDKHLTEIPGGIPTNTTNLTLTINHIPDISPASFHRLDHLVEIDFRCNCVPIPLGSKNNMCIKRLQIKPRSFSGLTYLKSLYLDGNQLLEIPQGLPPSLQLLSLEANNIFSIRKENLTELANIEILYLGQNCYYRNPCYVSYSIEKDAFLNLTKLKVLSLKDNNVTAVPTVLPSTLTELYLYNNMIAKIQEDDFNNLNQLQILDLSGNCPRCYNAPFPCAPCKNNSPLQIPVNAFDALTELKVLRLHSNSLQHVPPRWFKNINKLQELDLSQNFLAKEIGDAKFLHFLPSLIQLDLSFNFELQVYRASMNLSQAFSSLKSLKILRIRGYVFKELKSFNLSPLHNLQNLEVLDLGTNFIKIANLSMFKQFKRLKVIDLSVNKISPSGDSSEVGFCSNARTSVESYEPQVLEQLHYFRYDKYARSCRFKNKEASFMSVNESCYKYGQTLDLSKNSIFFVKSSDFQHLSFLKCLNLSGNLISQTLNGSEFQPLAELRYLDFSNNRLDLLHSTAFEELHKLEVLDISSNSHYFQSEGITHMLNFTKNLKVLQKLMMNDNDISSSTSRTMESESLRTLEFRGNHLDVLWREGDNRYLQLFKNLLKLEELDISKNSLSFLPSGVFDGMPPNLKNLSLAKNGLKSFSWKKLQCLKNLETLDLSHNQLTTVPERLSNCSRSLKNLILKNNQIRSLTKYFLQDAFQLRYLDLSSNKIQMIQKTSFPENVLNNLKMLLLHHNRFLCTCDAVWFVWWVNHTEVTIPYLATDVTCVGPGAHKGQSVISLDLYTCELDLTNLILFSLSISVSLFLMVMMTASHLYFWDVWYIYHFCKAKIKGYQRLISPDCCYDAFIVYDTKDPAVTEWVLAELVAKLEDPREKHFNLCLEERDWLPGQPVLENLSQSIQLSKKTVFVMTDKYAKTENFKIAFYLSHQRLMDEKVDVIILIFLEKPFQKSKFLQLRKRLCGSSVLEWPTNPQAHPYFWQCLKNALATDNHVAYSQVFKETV
# Experiment: Antagonist activity at human TLR7 expressed in HEK293 cells assessed as inhibition of R848-induced NF-kappaB activation-mediated SEAP production after 24 hrs by Quanti-blue-based assay
# Method in brief: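 HEK293 cells stably carrying a human TLR plus an NF-κB-driven SEAP reporter, seeded 5×10^4/well for 24 h at 37 °C, then stimulated: Pam3CSK4 100 µg/mL (TLR1/2), Pam2CSK4 100 µg/mL, poly I:C 5 µg/mL (TLR3), LPS 20 ng/mL (TLR4), flagellin 100 ng/mL (TLR5), R848 1 µg/mL (TLR7, TLR8), CpG-ODN2006 1 µg/mL (TLR9). After 24 h with compound, supernatant mixed with QUANTI-Blue, 1 h 37 °C, OD 620 nm.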
row,SMILES,IC50 [µM]
1,O=C(NNC(=O)c1csc(-c2ccc(C(F)(F)F)cc2)n1)c1ccccn1,0.99
2,O=C(NNC(=O)c1csc(-c2cccc(Br)c2)n1)c1ccccn1,0.9
3,CN(C)c1ccc(-c2nc(C(=O)NNC(=O)c3ccccn3)cs2)cc1,1.9
4,Nc1nccnc1C(=O)NNC(=O)c1ccc(OC(F)(F)F)cc1,27
5,O=C(NNC(=O)c1ccccn1)c1ccc(Br)cc1,17
6,O=C(NNC(=O)c1csc(-c2ccc(Cl)cc2Cl)n1)c1ccccn1,0.26
7,Nc1nccnc1C(=O)NNC(=O)c1ccc(C(F)(F)F)cc1,25
8,Nc1cccnc1C(=O)NNC(=O)c1cccc(C(F)(F)F)c1,16
9,O=C(NNC(=O)c1ncccc1O)c1cccc(C(F)(F)F)c1,14.2
10,O=C(NNC(=O)c1ccccn1)c1ccc(C(F)(F)F)cc1,17
11,O=C(NNC(=O)c1ccccn1)c1ccc(Cl)cc1,24.7
12,O=C(NNC(=O)c1ncccc1O)c1ccc(OC(F)(F)F)cc1,7.9
13,O=C(NNC(=O)c1ncccc1O)c1ccc(Cl)cc1,27.8
14,Cc1nc(C(=O)NNC(=O)c2ccc(Cl)cc2)cs1,44.8
15,Cc1nc(C(=O)NNC(=O)c2ccccn2)cs1,30
16,CC(C)c1nc(C(=O)NNC(=O)c2ccccn2)cs1,14
17,O=C(NNC(=O)c1csc(-c2ccc(F)cc2)n1)c1ccccn1,4.4
18,O=C(NNC(=O)c1csc(-c2ccc(Cl)cc2)n1)c1ccccn1,2.1

row,SMILES,IC50 [µM]
1,Cc1ccc(-c2nc(C(=O)NNC(=O)c3ccccn3)cs2)cc1,1.83
2,COc1ccc(-c2nc(C(=O)NNC(=O)c3ccccn3)cs2)cc1,3.09
3,COc1ccc(-c2nc(C(=O)NNC(=O)c3ccccn3)cs2)cc1OC,3.9
4,O=C(NNC(=O)c1csc(-c2cccc(Cl)c2Cl)n1)c1ccccn1,0.5
5,O=C(NNC(=O)c1csc(-c2cc(Cl)cc(Cl)c2)n1)c1ccccn1,0.44
6,O=C(NNC(=O)c1csc(-c2cccc(F)c2)n1)c1ccccn1,2.6
7,O=C(NNC(=O)c1csc(-c2cccc(C(F)(F)F)c2)n1)c1ccccn1,1.02
8,O=C(NNC(=O)c1ncccc1O)c1ccc(Br)cc1,17.3
9,O=C(NNC(=O)c1csc(-c2cccnc2)n1)c1ccccn1,23.2
10,CCc1ccc(-c2nc(C(=O)NNC(=O)c3ccccn3)cs2)cc1,2.4
11,O=C(NNC(=O)c1csc(-c2cccc(Cl)c2)n1)c1ccccn1,1
12,Nc1nccnc1C(=O)NNC(=O)c1cccc(C(F)(F)F)c1,38
13,O=C(NNC(=O)c1ccccn1)c1cccc(C(F)(F)F)c1,15
14,O=C(NNC(=O)c1ncccc1O)c1ccc(C(F)(F)F)cc1,13.4
15,Cc1nc(C(=O)NNC(=O)c2cccc(Cl)c2)cs1,60
16,O=C(NNC(=O)c1ccccn1)c1ccc(OC(F)(F)F)cc1,22
17,O=C(NNC(=O)c1csc(-c2ccccc2)n1)c1ccccn1,5.8
